Reference: paper PMC9008867 (Therapeutic Advances in Medical Oncology, 2022)
Several values for one entry are separate records, joined by “and”; a condition that tells them apart may be missing. Equal values may be shown once. Read-outs that look alike come from different tables or passages of the source.

What was measured:
[1] = tested on: Asian patients with advanced or metastatic malignancies; test: Adverse events; format: in vivo, human; settings: Schedule 2; patients n (%)
Method in brief: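 Test compound given orally by schedule. Schedule 1: Mon/Thu, 28-day cycle. Schedule 2: Mondays weekly, 28-day cycle. Schedule 3: Mon/Wed for 2 of 3 weeks, 21-day cycle. Schedule 4: Mon/Wed/Fri, 28-day cycle. All patients received anorexia/nausea prophylaxis. AEs were recorded up to 30 days after the last dose and graded every 2 weeks for cycles 1–2, then every 4 weeks.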

[2] = tested on: Asian patients with advanced or metastatic malignancies; format: in vivo, human
[3] = Plasma selinexor pharmacokinetics; format: in vivo, human
[4] = tested on: XPO1; test: XPO1 mRNA expression in PBMCs/leukocytes by qRT-PCR pre and post dose; format: in vivo, human; settings: 40 and 50 mg/m^2, 10 patients assessed
[5] = tested on: tumour biopsies; test: Immunohistochemistry of paired pretreatment and ontreatment tumour biopsies; format: in vivo, human
Method in brief: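 Paired pretreatment and on-treatment tumour biopsies came from six consenting dose-escalation patients. IHC covered […], Ki67 for proliferation, and ApopTag and cleaved caspase 3 for apoptosis.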

[6] = tested on: advanced or metastatic malignancies; test: Antitumour response; format: in vivo, human
Method in brief: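 Solid tumours were imaged by CT or MRI and scored by RECIST 1.1. NHL was scored by IWG criteria; CTCL by consensus criteria with mSWAT skin scoring plus nodes, blood and viscera. Response was documented at least once at 8 weeks, then every two cycles. Evaluable patients had ≥1 dose and ≥1 postbaseline scan. Expansion dosing: flat 60 mg on days 1, 4, 8, 11 of 21-day cycles.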

[7] = tested on: colorectal cancer; test: Exploratory PFS subgroup analysis in advanced colorectal cancer patients; format: in vivo, human
[8] = cited from earlier work
[9] = tested on: relapsed or refractory diffuse large B cell lymphoma; settings: relapsed or refractory DLBCL; cited from earlier work
[10] = tested on: metastatic castration-resistant prostate cancer; settings: eight patients with measurable disease at baseline; cited from earlier work
[11] = tested on: leukocytes; settings: cited from earlier work
[12] = tested on: human melanoma cell lines; settings: cited from earlier work
[13] = expansion phase, with drug holiday and pre-emptive antiemetic regimen
[14] = after 6 weeks of treatment vs baseline, lymphoma, thymoma, colorectal carcinoma
[15] = all dose levels, 74 evaluable patients
[16] = phase 1b expansion cohort, 35 evaluable patients
[17] = Caucasian patients, 39 mg/m^2, n = 9

O=C(/C=C\n1cnc(-c2cc(C(F)(F)F)cc(C(F)(F)F)c2)n1)NNc1cnccn1 [selinexor]
Abdominal discomfort, Any grade [1]: 4 (23.52) % | Abdominal discomfort, G1/G2 [1]: 4 (23.52) % | Anaemia, Any grade [1]: 6 (35.29) % | Anorexia, Any grade [1]: 10 (58.8) % | Back pain, Any grade [1]: 1 (5.88) % | Constipation, Any grade [1]: 1 (5.88) % | Diarrhoea, Any grade [1]: 3 (17.64) % | Edema, Any grade [1]: 1 (5.88) % | Fatigue, Any grade [1]: 14 (82.35) % | Hypokalaemia, Any grade [1]: 2 (11.76) % | Hypomagnesemia, Any grade [1]: 5 (29.41) % | Hyponatremia, Any grade [1]: 11 (64.70) % | Hypophosphatemia, Any grade [1]: 3 (17.64) % | Hypotension, Any grade [1]: 1 (5.88) % | Intention tremor, Any grade [1]: 1 (5.88) % | Mucositis, Any grade [1]: 1 (5.88) % | Nausea, Any grade [1]: 11 (64.70) % | Neutropenia, Any grade [1]: 2 (11.76) % | Palpitation, Any grade [1]: 1 (5.88) % | Pneumonitis, Any grade [1]: 1 (5.88) % | Raised amylase/lipase, Any grade [1]: 1 (5.88) % | Raised amylase/lipase, G1/G2 [1]: 1 (5.88) % | Thrombocytopenia, Any grade [1]: 6 (35.29) % | Vomiting, Any grade [1]: 7 (41.17) % | Weight loss, Any grade [1]: 5 (29.41) % | tolerability ([2]; 60 mg twice a week, 2 out of 3 weeks, Asian patients): well tolerated | Grade 3 fatigue ([2]; dose expansion phase): 8% | grade 3 or 4 anaemia ([2]; dose expansion phase): 2% | grade 3 or 4 hyponatremia ([2]; dose expansion phase): 23% | grade 3 or 4 thrombocytopenia ([2]; dose expansion phase): 5% | grade 3 or 4 vomiting ([2]; dose expansion phase): 5% | patients with grade 3 or 4 cytopenias ([2]; expansion phase): less than 3% | grade 3 or more nausea [2, 13]: no grade 3 or more nausea | incidence of nausea [2, 13]: 30% | deaths ([2]; phase 1b expansion cohort, none attributed to the study drug): Five | Abdominal discomfort, Any grade ([2]; phase 1b, patients n (%)): 5 (13.15) % | Abdominal discomfort, G1/G2 ([2]; phase 1b, patients n (%)): 4 (10.52) % | Abdominal discomfort, G3/G4 ([2]; phase 1b, patients n (%)): 1 (2.63) % | Abdominal distension, Any grade ([2]; phase 1b, patients n (%)): 1 (2.63) % | Abdominal distension, G3/G4 ([2]; phase 1b, patients n (%)): 1 (2.63) % | Abnormal thyroid function, Any grade ([2]; phase 1b, patients n (%)): 2 (5.26) % | Abnormal thyroid function, G1/G2 ([2]; phase 1b, patients n (%)): 2 (5.26) % | Acute kidney injury, Any grade ([2]; phase 1b, patients n (%)): 1 (2.63) % | Acute kidney injury, G1/G2 ([2]; phase 1b, patients n (%)): 1 (2.63) % | Anaemia, Any grade ([2]; phase 1b, patients n (%)): 6 (15.78) % | Anorexia, Any grade ([2]; phase 1b, patients n (%)): 18 (47.36) % | Ascites, Any grade ([2]; phase 1b, patients n (%)): 2 (5.26) % | Asthenia, Any grade ([2]; phase 1b, patients n (%)): 1 (2.63) % | Back pain, Any grade ([2]; phase 1b, patients n (%)): 2 (5.26) % | Blurring of vision, Any grade ([2]; phase 1b, patients n (%)): 3 (7.89) % | Blurring of vision, G1/G2 ([2]; phase 1b, patients n (%)): 3 (7.89) % | Constipation, Any grade ([2]; phase 1b, patients n (%)): 6 (15.78) % | Cough, Any grade ([2]; phase 1b, patients n (%)): 2 (5.26) % | Dehydration, Any grade ([2]; phase 1b, patients n (%)): 2 (5.26) % | Diarrhoea, Any grade ([2]; phase 1b, patients n (%)): 10 (26.31) % | Dysgeusia, Any grade ([2]; phase 1b, patients n (%)): 12 (31.57) % | Dyspnoea/Shortness of breath, Any grade ([2]; phase 1b, patients n (%)): 2 (5.26) % | Dyspnoea/Shortness of breath, G1/G2 ([2]; phase 1b, patients n (%)): 2 (5.26) % | Fever, Any grade ([2]; phase 1b, patients n (%)): 2 (5.26) % | Giddiness, Any grade ([2]; phase 1b, patients n (%)): 3 (7.89) % | Hyperglycaemia, Any grade ([2]; phase 1b, patients n (%)): 2 (5.26) % | Hypersalivation, Any grade ([2]; phase 1b, patients n (%)): 1 (2.63) % | Hyperuricaemia, Any grade ([2]; phase 1b, patients n (%)): 1 (2.63) % | Hypocalcaemia, Any grade ([2]; phase 1b, patients n (%)): 1 (2.63) % | Hypokalaemia, Any grade ([2]; phase 1b, patients n (%)): 7 (18.42) % | Hypomaganesemia, Any grade ([2]; phase 1b, patients n (%)): 3 (7.89) % | Hyponatremia, Any grade ([2]; phase 1b, patients n (%)): 20 (52.63) % | Hypophosphataemia, Any grade ([2]; phase 1b, patients n (%)): 5 (13.15) % | Increased creatinine, Any grade ([2]; phase 1b, patients n (%)): 2 (5.26) % | Increased creatinine, G1/G2 ([2]; phase 1b, patients n (%)): 2 (5.26) % | Lethargy, Any grade ([2]; phase 1b, patients n (%)): 1 (2.63) % | Loss of Appetite, Any grade ([2]; phase 1b, patients n (%)): 8 (21.05) % | Mood swing, Any grade ([2]; phase 1b, patients n (%)): 1 (2.63) % | Mucositis, Any grade ([2]; phase 1b, patients n (%)): 2 (5.26) % | Nausea, Any grade ([2]; phase 1b, patients n (%)): 12 (31.57) % | Peripheral neuropathy, Any grade ([2]; phase 1b, patients n (%)): 2 (5.26) % | Peripheral neuropathy, G1/G2 ([2]; phase 1b, patients n (%)): 2 (5.26) % | Pneumonia, Any grade ([2]; phase 1b, patients n (%)): 1 (2.63) % | Pulmonary embolism, Any grade ([2]; phase 1b, patients n (%)): 1 (2.63) % | Pulmonary embolism, G1/G2 ([2]; phase 1b, patients n (%)): 1 (2.63) % | Raised amylase/lipase, Any grade ([2]; phase 1b, patients n (%)): 1 (2.63) % | Raised amylase/lipase, G1/G2 ([2]; phase 1b, patients n (%)): 1 (2.63) % | Raised amylase/lipase, G3/G4 ([2]; phase 1b, patients n (%)): 1 (2.63) % | Reflux, Any grade ([2]; phase 1b, patients n (%)): 1 (2.63) % | Rt buttock pain, Any grade ([2]; phase 1b, patients n (%)): 1 (2.63) % | Rt leg pain, Any grade ([2]; phase 1b, patients n (%)): 1 (2.63) % | Thrombocytopenia, Any grade ([2]; phase 1b, patients n (%)): 6 (15.78) % | Transaminitis, Any grade ([2]; phase 1b, patients n (%)): 3 (7.89) % | URTI, Any grade ([2]; phase 1b, patients n (%)): 1 (2.63) % | Urinary retention, Any grade ([2]; phase 1b, patients n (%)): 1 (2.63) % | Vomiting, Any grade ([2]; phase 1b, patients n (%)): 8 (21.05) % | Weight loss, Any grade ([2]; phase 1b, patients n (%)): 6 (15.78) % | AUC0-8 dose proportionality ([3]; among 40, 50 and 60 mg/m^2 doses): dose-proportional | predose concentrations after multiple doses ([3]; cycle 1 day 15 or cycle 2 day 8/day 15): either 0 or close to 0 | AUC(0-t) ([3]; human, plasma, oral, 40 mg/m2): 5340 ± 1540 ng·h/mL | Cmax ([3]; human, plasma, oral, 40 mg/m2): 567 ± 159 ng/mL | Tmax ([3]; human, plasma, po, 60 mg/m2): 1 to 4 h | mean T1/2 ([3]; oral, 40-60 mg/m^2): ~ 6 h | patients with at least twofold induction of XPO1 mRNA ([4]; 4 h post dose): nine | patients with greater than twofold mRNA increases in XPO1 ([4]; 8 h post dose): all 10 patients | apoptosis in tumour samples (IHC) [5, 14]: increase | proliferation in tumour samples (IHC) [5, 14]: marked decrease | XPO1 cargo protein p53 localization in tumour sections ([5]; patient with NSCLC): nuclear accumulation | patients with prolonged stable disease of more than 12 weeks [6, 15]: 10 | prolonged stable disease of more than 12 weeks [6, 15]: 13.5% and 13% | patients with confirmed partial response ([6]; all dose levels, 74 evaluable, two DLBCL, one Hodgkin's lymphoma, one thymoma): four | at least stable disease or better as best response [6, 16]: 37.1% | patients with at least stable disease or better as best response [6, 16]: 13 | patients with prolonged stable disease of more than 12 weeks ([6]; phase 1b expansion cohort, all colorectal cancer): four | objective response (confirmed complete and partial response rate) ([6]; whole study): 8% | HR for PFS ([7]; RAS/PIK3CA pathway mutation vs wild-type, p = 0.09, log-rank): 0.58 (0.25–1.32) | median PFS ([7]; colorectal cancer patients with a RAS/PIK3CA pathway mutation): 86 days | median PFS ([7]; colorectal cancer patients, RAS/PIK3CA wild-type): 50 days | PFS ([7]; one heavily pretreated colorectal cancer patient with BRAF V600E somatic mutation): 129 days | AUC0-48 [8, 17]: 5829 ± 1587 ng·h/mL | Cmax [8, 17]: 553 ± 238 ng/mL | Mean half-life ([8]; study KCP-330-002): ~ 6 h | complete response rate [9]: 13% | patients achieving partial response [10]: 25% | patients achieving stable disease as best radiographic response [10]: 50% | PD-1 and CTLA4 gene expression [11]: increase | PD-L1 gene expression [12]: induced
